Test results from article PMC6490184 (ACS infectious diseases, 2019).
Entries after “also recorded” stand apart in the source; their conditions may differ. Counter-ions that a name gives are not always drawn. Like-named read-outs stand apart in the source and are kept apart here.

Key:
[1] = system: E. coli expressing tetracycline destructase enzymes; assay: Checkerboard whole cell inhibition assay; assay type: cell-based; conditions: co-administered with tetracycline antibiotics
[2] = Non-enzymatic stability on storage and in solution; assay type: physicochemical; conditions: extended solution times (overnight), LCMS
[3] = system: tetracycline destructase enzymes Tet(50), Tet(X), and Tet(X)_3; assay type: biochemical
Procedure, shortened: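 Enzymes expressed from pET28b(+) in E. coli BL21-Star (DE3) and Ni-NTA purified. Reactions in 100 mM TAPS pH 8.5 held 504 μM NADPH, 5.04 mM MgCl2, 25.3 μM tetracycline substrate, 0.4 μM enzyme and graded inhibitor, in triplicate. Absorbance at 380 or 400 nm was followed for 4 min. Initial velocities were plotted against log[inhibitor] and fitted by nonlinear regression for IC50. Controls: no-enzyme, no-inhibitor, no-substrate.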

Tet(X) [4] = molecular target: T1, Tet(X) (Bacteroides thetaiotaomicron, UniProt Q93L51); assay: In vitro inhibition of Tet; assay type: biochemical
Tet(50) [5] = molecular target: T2, Tet(50) (Unknown prokaryotic organism, UniProt A0A059WYP6); assay: In vitro inhibition of Tet; assay type: biochemical; conditions: degradation of tetracycline antibiotics by soil-derived Tet(50)
Procedure, shortened: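 Ni-NTA-purified enzyme, dialysed into 50 mM K2HPO4 pH 8.0, 150 mM NaCl, 1 mM DTT. A380 or A400 followed continuously for 4 min. No-enzyme control was set to 1 × 10^15 inhibitor, no-inhibitor control to 1 × 10^−15. No-substrate controls were also run.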

Tet(50) [6] = molecular target: T2, Tet(50); assay: Exposure of aDem to Tet; assay type: biochemical; conditions: Tet(50) with NADPH, no tetracycline, LCMS
Tet(X) [7] = molecular target: T1, Tet(X); assay: Tet; assay type: biochemical; conditions: decrease in 440 nm absorption band and extracted mass (LCMS)
[8] = system: E. coli expressing Tet(X); assay: Whole cell resistance of E. coli expressing Tet; assay type: cell-based
[9] = apparent IC50, Tet(X)-mediated degradation of tigecycline

Row | SMILES | whole cell inhibition / rescue of tetracycline activity [1] | non-enzymatic degradation in solution [2] | in vitro destructase inhibitory activity [3] | IC50 (Tet(X) [4]; [9]) [µM] | other results
1 | Cc1c2c(c(O)c3c(O)ccc(I)c13)C(=O)[C@]1(O)C(=O)C(C(N)=O)=C(O)[C@@H](N(C)C)[C@@H]1C2.Cl [7-I-aTc, (4S,4aS,12aS)-4-(dimethylamino)-3,10,11,12a-tetrahydroxy-7-iodo-6-methyl-1,12-dioxo-1,4,4a,5,12,12a-hexahydrotetracene-2-carboxamide hydrochloride] | limited activity; also recorded: no inhibitory activity | non-enzymatic degradation of 7-I-aTc in solution was observed; also recorded: some non-enzymatic degradation | potent in vitro destructase inhibitory activity |  | 
2 | Cc1c2c(c(O)c3c(O)c(Br)ccc13)C(=O)[C@]1(O)C(=O)C(C(N)=O)=C(O)[C@@H](N(C)C)[C@@H]1C2.Cl [9-Br-aTc, (4S,4aS,12aS)-9-bromo-4-(dimethylamino)-3,10,11,12a-tetrahydroxy-6-methyl-1,12-dioxo-1,4,4a,5,12,12a-hexahydrotetracene-2-carboxamide hydrochloride] | limited activity | some non-enzymatic degradation | potent in vitro destructase inhibitory activity |  | 
3 | Cc1c2c(c(O)c3c(O)ccc(Cl)c13)C(=O)[C@]1(O)C(=O)C(C(N)=O)=C(O)[C@@H](N(C)C)[C@@H]1C2 [aCTc, (4S,4aS,12aS)-7-chloro-4-(dimethylamino)-3,10,11,12a-tetrahydroxy-6-methyl-1,12-dioxo-1,4,4a,5,12,12a-hexahydrotetracene-2-carboxamide hydrochloride] |  |  |  | 0.4 to 1.5 | 
4 | CN(C)[C@@H]1C(O)=C(C(N)=O)C(=O)[C@@]2(O)C(=O)c3c(cc4c(Cl)ccc(O)c4c3O)C[C@@H]12.Cl [aDem, (4S,4aS,12aS)-7-chloro-4-(dimethylamino)-3,10,11,12a-tetrahydroxy-1,12-dioxo-1,4,4a,5,12,12a-hexahydrotetracene-2-carboxamide hydrochloride] | rescues tetracycline activity |  |  | 0.4 to 1.5 | IC50 (Tet(X) [4]; apparent IC50, Tet(X)-mediated degradation of tetracycline antibiotics (tetracycline, demeclocycline)): 1 to 4 µM; in vitro inhibitory activity against enzymatic degradation by Tet(50) (Tet(50) [5]): performed poorly; in vitro inhibitory activity against enzymatic degradation by Tet(50) (Tet(50) [5]; listed as 7): poor in vitro inhibitory activity; decrease in extracted mass over time (Tet(50) [6]): no measurable decrease
5 | Cc1c2c(c(O)c3c(O)cccc13)C(=O)[C@]1(O)C(=O)C(C(N)=O)=C(O)[C@@H](N(C)C)[C@@H]1C2 [aTc, anhydrotetracycline, reference compound] | performs well |  |  |  | IC50 (Tet(X) [4]): 0.4 to 1.5 µM; enzymatic degradation by Tet(X) (Tet(X) [7]): substrate for Tet(X); inhibition model ([3]; Lineweaver-Burk plots, degradation of tetracycline): mixed competitive/non-competitive inhibition model
6 | CN(C)c1cc(NC(=O)CNC(C)(C)C)c(O)c2c1C[C@H]1C[C@H]3[C@H](N(C)C)C(O)=C(C(N)=O)C(=O)[C@@]3(O)C(O)=C1C2=O [tigecycline] |  |  |  |  | resistance, increase over empty vector controls [8]: 2 fold
